Reference: ChEMBL document CHEMBL1135580, “6,7-Dihydro-2-benzothiophen-4(5H)-ones: a novel class of GABA-A alpha5 receptor inverse agonists” (J Med Chem, 2002)

Assays:
[1] = molecular target: GABA-A receptor; alpha-1/beta-3/gamma-2 (Homo sapiens) (UniProt P14867+P18507+P28472); assay: Maximum modulation relative to GABA EC20 against human GABA-A receptor alpha-1-beta-3-gamma-2 subunits expressed in mammalian fibroblast L(tk-) cells; format: cell-based
How it was run: (§1)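 Whole-cell patch-clamp recording from mammalian fibroblast L(tk-) cells stably expressing GABA-A αxβ3γ2 (x = 1, 2, 3 or 5). Compound modulation of a submaximal (EC20) GABA current was recorded. Maximum modulation came from individually fitted concentration-response curves, at least five per value, given as mean ± SEM.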

[2] = molecular target: GABA-A receptor; alpha-3/beta-3/gamma-2 (Homo sapiens) (UniProt P18507+P28472+P34903); assay: Maximum modulation relative to GABA EC20 against human GABA-A receptor alpha-3-beta-3-gamma-2 subunits expressed in mammalian fibroblast L(tk-) cells; format: cell-based; how it was run: as §1
[3] = molecular target: GABA-A receptor; alpha-2/beta-3/gamma-2 (Homo sapiens) (UniProt P18507+P28472+P47869); assay: Maximum modulation relative to GABA EC20 against human GABA-A receptor alpha-2-beta-3-gamma-2 subunits expressed in mammalian fibroblast L(tk-) cells; format: cell-based; how it was run: as §1
[4] = molecular target: T1, GABA-A receptor; alpha-1/beta-3/gamma-2 (Homo sapiens, UniProt P14867+P18507+P28472); assay: Displacement of [3H]- Ro 15-1788 binding from human GABA-A receptor alpha-1-beta-3-gamma-2 subunits; format: protein-complex assay
T1 sequence (P14867 whole entry): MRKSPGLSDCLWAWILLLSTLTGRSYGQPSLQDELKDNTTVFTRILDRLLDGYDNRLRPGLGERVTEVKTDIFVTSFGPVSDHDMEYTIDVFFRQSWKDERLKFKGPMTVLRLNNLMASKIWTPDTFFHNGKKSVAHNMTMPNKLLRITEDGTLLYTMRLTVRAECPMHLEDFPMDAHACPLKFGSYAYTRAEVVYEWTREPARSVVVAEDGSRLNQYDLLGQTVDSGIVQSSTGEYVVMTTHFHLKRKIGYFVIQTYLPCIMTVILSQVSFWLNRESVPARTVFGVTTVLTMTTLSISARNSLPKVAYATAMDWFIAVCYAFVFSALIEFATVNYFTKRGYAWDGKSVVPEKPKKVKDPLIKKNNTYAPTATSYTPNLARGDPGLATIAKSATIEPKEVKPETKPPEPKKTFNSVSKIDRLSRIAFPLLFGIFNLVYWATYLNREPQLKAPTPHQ
T1 sequence (P18507 whole entry): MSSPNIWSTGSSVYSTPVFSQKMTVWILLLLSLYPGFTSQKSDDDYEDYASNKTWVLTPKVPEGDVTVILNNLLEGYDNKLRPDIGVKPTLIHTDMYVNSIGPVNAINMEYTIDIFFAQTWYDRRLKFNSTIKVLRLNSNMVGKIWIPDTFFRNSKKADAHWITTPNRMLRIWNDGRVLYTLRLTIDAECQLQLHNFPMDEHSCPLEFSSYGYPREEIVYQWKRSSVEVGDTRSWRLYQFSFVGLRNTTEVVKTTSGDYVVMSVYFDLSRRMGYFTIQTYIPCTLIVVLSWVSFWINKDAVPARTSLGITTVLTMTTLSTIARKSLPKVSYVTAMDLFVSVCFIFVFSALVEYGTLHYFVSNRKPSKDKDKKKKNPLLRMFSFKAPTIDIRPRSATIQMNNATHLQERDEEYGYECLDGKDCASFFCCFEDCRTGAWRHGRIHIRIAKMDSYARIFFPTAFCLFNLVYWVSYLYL
T1 sequence (P28472 whole entry): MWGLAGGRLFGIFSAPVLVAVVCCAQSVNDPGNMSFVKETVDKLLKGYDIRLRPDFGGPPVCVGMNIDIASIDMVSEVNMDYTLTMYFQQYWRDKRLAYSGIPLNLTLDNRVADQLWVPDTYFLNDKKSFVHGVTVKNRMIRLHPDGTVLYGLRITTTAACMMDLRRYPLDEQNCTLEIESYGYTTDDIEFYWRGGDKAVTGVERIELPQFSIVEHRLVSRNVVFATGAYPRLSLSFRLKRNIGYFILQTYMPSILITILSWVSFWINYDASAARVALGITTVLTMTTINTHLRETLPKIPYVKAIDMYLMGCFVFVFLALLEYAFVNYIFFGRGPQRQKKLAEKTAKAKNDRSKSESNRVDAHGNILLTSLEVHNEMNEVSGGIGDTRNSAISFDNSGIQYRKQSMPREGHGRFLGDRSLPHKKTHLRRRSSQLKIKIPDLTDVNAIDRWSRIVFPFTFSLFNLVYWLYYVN
How it was run: (§2)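 Radioligand displacement of [³H]Ro15-1788 from recombinant human GABA-A receptor subtypes. Ki values are the geometric mean ± SEM of three independent determinations.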

[5] = molecular target: T2, GABA-A receptor; alpha-2/beta-3/gamma-2 (Homo sapiens, UniProt P18507+P28472+P47869); assay: Displacement of [3H]- Ro 15-1788 binding from human GABA-A receptor alpha-2-beta-3-gamma-2 subunits; format: protein-complex assay; how it was run: as §2
T2 sequence (P18507 whole entry): T1 sequence (P18507 whole entry)
T2 sequence (P28472 whole entry): T1 sequence (P28472 whole entry)
T2 sequence (P47869 whole entry): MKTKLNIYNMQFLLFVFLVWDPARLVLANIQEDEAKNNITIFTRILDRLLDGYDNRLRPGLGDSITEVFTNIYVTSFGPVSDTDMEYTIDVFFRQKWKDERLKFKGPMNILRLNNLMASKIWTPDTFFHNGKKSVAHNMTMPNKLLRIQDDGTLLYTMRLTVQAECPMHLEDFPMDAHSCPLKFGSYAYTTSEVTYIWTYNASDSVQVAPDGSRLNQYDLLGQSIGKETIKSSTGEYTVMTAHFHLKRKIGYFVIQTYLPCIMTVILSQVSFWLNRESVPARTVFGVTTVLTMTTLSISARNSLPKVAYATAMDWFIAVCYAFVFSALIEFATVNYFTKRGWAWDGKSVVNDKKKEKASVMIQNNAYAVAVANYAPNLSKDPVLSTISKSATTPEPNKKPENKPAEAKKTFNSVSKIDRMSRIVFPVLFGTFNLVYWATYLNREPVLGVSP

[6] = molecular target: T3, GABA-A receptor; alpha-3/beta-3/gamma-2 (Homo sapiens, UniProt P18507+P28472+P34903); assay: Displacement of [3H]- Ro 15-1788 binding from human GABA-A receptor alpha-3-beta-3-gamma-2 subunits; format: protein-complex assay; how it was run: as §2
T3 sequence (P18507 whole entry): T1 sequence (P18507 whole entry)
T3 sequence (P28472 whole entry): T1 sequence (P28472 whole entry)
T3 sequence (P34903 whole entry): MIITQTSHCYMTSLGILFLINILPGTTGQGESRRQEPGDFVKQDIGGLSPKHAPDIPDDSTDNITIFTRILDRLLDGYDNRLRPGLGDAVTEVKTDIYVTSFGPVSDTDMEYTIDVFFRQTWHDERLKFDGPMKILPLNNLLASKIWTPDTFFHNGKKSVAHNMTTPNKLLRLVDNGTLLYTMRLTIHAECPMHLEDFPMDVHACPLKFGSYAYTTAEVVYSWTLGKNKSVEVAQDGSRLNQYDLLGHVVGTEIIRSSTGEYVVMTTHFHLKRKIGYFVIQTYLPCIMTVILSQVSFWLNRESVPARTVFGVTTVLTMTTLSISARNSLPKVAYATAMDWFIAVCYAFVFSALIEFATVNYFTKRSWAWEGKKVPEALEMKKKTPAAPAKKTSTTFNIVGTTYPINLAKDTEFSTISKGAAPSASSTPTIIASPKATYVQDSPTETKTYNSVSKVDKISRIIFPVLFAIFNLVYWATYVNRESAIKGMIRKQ

[7] = molecular target: T4, GABA-A receptor; alpha-5/beta-3/gamma-2 (Homo sapiens, UniProt P18507+P28472+P31644); assay: Displacement of [3H]- Ro 15-1788 binding from human GABA-A receptor alpha-5-beta-3-gamma-2 subunits; format: protein-complex assay; how it was run: as §2
T4 sequence (P18507 whole entry): T1 sequence (P18507 whole entry)
T4 sequence (P28472 whole entry): T1 sequence (P28472 whole entry)
T4 sequence (P31644 whole entry): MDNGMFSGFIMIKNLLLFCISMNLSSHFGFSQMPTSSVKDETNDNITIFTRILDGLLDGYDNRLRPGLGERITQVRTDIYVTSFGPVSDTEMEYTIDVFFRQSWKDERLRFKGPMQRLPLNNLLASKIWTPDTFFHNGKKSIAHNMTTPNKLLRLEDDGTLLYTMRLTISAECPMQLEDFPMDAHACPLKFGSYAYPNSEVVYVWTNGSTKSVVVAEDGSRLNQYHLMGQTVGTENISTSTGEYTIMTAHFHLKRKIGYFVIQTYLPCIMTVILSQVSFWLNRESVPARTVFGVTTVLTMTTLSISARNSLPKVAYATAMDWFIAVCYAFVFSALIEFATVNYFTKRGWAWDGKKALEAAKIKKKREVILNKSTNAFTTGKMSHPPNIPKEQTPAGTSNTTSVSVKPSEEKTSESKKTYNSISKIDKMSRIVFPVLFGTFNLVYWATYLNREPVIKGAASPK

[8] = molecular target: T5, Gamma-aminobutyric acid receptor subunit alpha-5 (Homo sapiens) (UniProt P31644); assay: Selectivity for GABA-A receptor alpha-5 subunit binding over alpha-1,2,3 when co-expressed with beta-3 and gamma-2
T5 sequence (whole entry): T4 sequence (P31644 whole entry)
How it was run: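 Ratio of binding affinity for α5 over α1, α2 and α3. Each affinity comes from [³H]Ro15-1788 displacement at recombinant human receptors, with Ki as the geometric mean of three independent determinations.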

[9] = molecular target: T6, GABA-A receptor; alpha-5/beta-3/gamma-2 (Homo sapiens) (UniProt P18507+P28472+P31644); assay: Maximum modulation relative to GABA EC20 against human GABA-A receptor alpha-5-beta-3-gamma-2 subunits expressed in mammalian fibroblast L(tk-) cells; format: cell-based; how it was run: as §1
[10] = molecular target: T6, GABA-A receptor; alpha-5/beta-3/gamma-2 (Homo sapiens); assay: Percentage modulation of GABA EC20 against human GABA-A receptor alpha-5-beta-3-gamma-2 subunits expressed in Xenopus laevis oocytes; format: cell-based; details: Oocyte

Compound | Efficacy [1] [%] | Efficacy [2] [%] | Efficacy [3] [%] | Ki [4] [nM] | Ki [5] [nM] | Ki [6] [nM] | Ki [7] [nM] | Selectivity [8] | Efficacy [9] [%] | Efficacy [10] [%]
CCc1c(C(=O)OC)ncc2[nH]c3cc(OC)c(OC)cc3c12 | -71 | -62 | -53 | 10 | 13 | 7.5 | 2.2 | 3 | -57 | -34
CC(C)Sc1sc(-c2cc[nH]n2)c2c1C(=O)CC(C)(C)C2 | – | – | – | 5 | 12 | 7 | 2 | 6 | – | –
CC1(C)CC(=O)c2c(SSc3nccs3)sc(-c3cc[nH]n3)c2C1 | – | – | – | 4.3 | 19 | 48 | 1.4 | 3 | – | -7
CCSc1sc(-c2cc[nH]n2)c2c1C(=O)CC(C)(C)C2 | – | – | – | 12 | 16 | 16 | 1.6 | 10 | – | –
CSc1sc(-c2cc[nH]n2)c2c1C(=O)CC(C)(C)C2 | – | – | – | 66 | 56 | 21 | 5.2 | 13 | – | -3
CC1(C)CC(=O)c2c(SCCO)sc(-c3nccs3)c2C1 | -21 | -3 | -1 | 20 | 16 | 20 | 1.6 | 13 | -51 | -38
CSc1sc(-c2nccs2)c2c1C(=O)CC(C)(C)C2 | – | – | – | 61 | 44 | 47 | 2.2 | 28 | – | -24
CSc1sc(-c2cccnc2)c2c1C(=O)CC(C)(C)C2 | – | – | – | 165 | 31 | 33 | 5.8 | 28 | – | -40
CC1(C)CC(=O)c2c(SCCO)sc(-c3cc[nH]n3)c2C1 | – | – | – | 31 | 21 | 24 | 2.9 | 11 | – | –
CSc1sc(-c2ccncc2)c2c1C(=O)CC(C)(C)C2 | – | – | – | 172 | 43 | 35 | 9.1 | 19 | – | -20
CSc1sc(-c2ccccn2)c2c1C(=O)CC(C)(C)C2 | – | – | – | 45 | 26 | 25 | 1.7 | 26 | – | -31
CC1(C)CC(=O)c2c(SCCO)sc(-c3ccccn3)c2C1 | – | – | – | 3.6 | 5.2 | 10 | 0.5 | 20 | – | -39
